Experimental findings from the RNAGym collection of RNA variant scans (doi:10.1126/science.aae0568) are described below.

First the molecules themselves.
B1: tRNA (parent)
chain: GUUCCGUUGGCGUAAUGGUAACGCGUCUCCCUCCUAAGGAGAAGACUGCGGGUUCGAGUCCCGUACGGAACG

This sample holds only a part of the variants without activity.

The variants in the data set derive from B1. The experiment in a line: yeast fitness relative to wild type (ratio to wild type); higher = fitter; tRNA-Arg(CCU), competitive growth, 37 C, YPD. The procedure, abridged:
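The tRNA-Arg(CCU) gene variants were made by chemical synthesis with a 3% per-site mutation rate at 69 sites and inserted at the native genomic locus of Saccharomyces cerevisiae. After pooling, the strains were competed in YPD at 37°C for 24 hours in six parallel replicates. Gene amplicons from the start population and each end population were read by 100-nucleotide paired-end sequencing, and Darwinian fitness relative to wild type was taken from genotype frequency changes. Genotypes needed ≥ 100 starting reads, and estimates < 0.5 were set to 0.5.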
With GUUCCGUUGGCGUAAUGGUAACGCGUCGCCCACCUAACGAGAAGACUGCGGGUUCGAGUCCCGUACGGAACG [U28G U32A G38C], the yeast fitness stood at 0.653. Next, GAUCGGUUGGCGUGAUGGUAACGCGUCUCGCUCCUAAGGAGAAGAUUGCGGGUUCGAGUCCCGUAAGGAUCG [U2A C5G A14G C30G C46U C66A A70U]: no more than 0.5. The figure for GUUCCGUUGGCGUAAUGGUAACGCGUCUCACUCUUAAGGAGAAGACUGCGGGUUCGAGUCCCGUACGGAACG [C30A C34U] is 0.752; for GUUCCGUUGGCGUAAUGGUAACGCGUCUCCCUCCUAACGACAAGACUGCGGGUUUGAGUCCCGUACGGAACG [G38C G41C C55U] it is no more than 0.5; for GUUCGGUUGGAGUAAUGGUAACGCGUCUCCCUCCUAAGGAGAAGACUGCGGGUUCGAGUCCCGUACGGAACG [C5G C11A] it is 0.609. Next, GUUCCGUUGGCGUAAUGGUAACGCGCCUCCCUCGUAAGGAGAAGACUGCGGGUUCGAGUCCCGUACGGACCG [U26C C34G A70C]: no more than 0.5. For the variant GUUCCGUAGGCGUAAUGGUAACGCGUCUCCCUCCUAAGGUGAAGACUGCGGGUUCGAGUCCCGUACGGAACG [U8A A40U], the yeast fitness was found to be 0.707. The figure for GUUCCGUUGGCGUAAUGGUAACGCGUCUCCCACCUAAGGAGAAGACUGCAGGUUCGAGUCCCGUACGGUACG [U32A G50A A69U] is 0.527; for GUUCCACUGGCGUAAUGGUAACGCGUCUCCCUCCUAAGGAACAGACUGCCGGUUCGAGUCCCGUACGGAGCG [G6A U7C G41A A42C G50C A70G] it is 0.593.

Take GUCCCAUUGGCGUAAUGGUAACGCGUCUCCCUCCUAAGGAGAAGACUGCGGGUUCGAGUCCCGUACGGAACG [U3C G6A]: the yeast fitness was 0.866. The figure for GUUCCGUUGGCGUAAUGGUAACGCGUCUCCAUCCUAAGGAGAAGACUGCGGGUUCGAGUCCCGUACGCAACG [C31A G68C] is 0.648. The figure for GUUCCGUUGGCGUAAUGGUAACGCGUCCCCCUUCUAAGGAAAAGACUGCGGGUUCGAGUCCCGUACGGUACG [U28C C33U G41A A69U] is no more than 0.5; for GUUCCGUUGGUGUAAUGGUAACGCGUCUCCCUCCUAAGGAGAUGAGUGCGGGUUCGAGUCCCGUACGGAACG [C11U A43U C46G] it is 0.723; for GUUCCGUUAGCGUAAUGGUAACGCGUCUCCAUCCUAAGGAGAAGACUGCGGGUUCGAGUCCCGUUCGGAACG [G9A C31A A65U] it is no more than 0.5. The figure for GUUUCGUUGGCGUAAUGGUAACGCGUCUCCCUACUAAGGAGAAGACUGCGGGUGCGAGUCCCGUACGGAACG [C4U C33A U54G] is no more than 0.5; for GUUCCGCUGGCAUAAUGGUAACGUGUCUCCCUCCUAAGGAGAAGACUGAGGGUUCGAGUCCCGUACGGAACG [U7C G12A C24U C49A] it is no more than 0.5. GUUCCGUUGGCGUAAUGGUAACGCGUCUCCCUCCUAAGGAGAAGACUGCGAGUUCGCGUCCCGUAUGGAACG [G51A A57C C66U]: the yeast fitness amounted to 0.59.

As to GUUCCGUUGGCGUAAUGGUAACGCGUGUCCCUCCUACGAAGAAGCCUGCGGGUUCGAGUCCCGUACGGAACG [C27G A37C G39A A45C], the yeast fitness is 0.646. The figure for GUUCCGUUGGCGUAAUGGUAACACGUCUCCCUCAUAAGGAGAAGACUGCGGCUUCGAGUCCCCUACGGAACG [G23A C34A G52C G63C] is no more than 0.5. Next, GUUCCGUUGGCGUAAUGGUAAGGCGUCUCCCUCCUAAGGAGAAGACAGUGGGUUCGAGUCCCGUACGGAACG [C22G U47A C49U]: 0.638; GUUCCGUUGGCGUAAUGGUAUCGCGUCUCCCUUCUAAGGAGAAGACUGCGGGUUCGAGACCCGUACGGAACG [A21U C33U U59A]: no more than 0.5; GUACCGUUGGCGUAAUGGUACCGCGUCUCCCUCCUAAGGAGAAGACUGGGGGUUCGAGUCCCGUACGGAACG [U3A A21C C49G]: no more than 0.5. Next, GUUCCGUUGGCGUAAUGGUAACGGGUCUCCCUCCUUAGGAGAUGACUGCGGGUUCGAGUCCCGCACGGAACG [C24G A36U A43U U64C]: no more than 0.5; GUUCCGUUGGCGUAAUGGUAACGCGUCUUCCUCCUAGGGAGAAGACUACGGGUUCGAGUCCCGUACGCUACG [C29U A37G G48A G68C A69U]: 0.662.

Regarding GUUCCGUUGGCGUAAUGGUAACGCGUCUCCCUCCUAAGGAGAAGGUUGCGGGUUCGAGUCCCGUACGGAACG [A45G C46U], the yeast fitness came to 0.991.

Regarding GUUCCGUUGGCGUAAUGGUAACGCUUCUCCCUCCUAAGGAGAAGCCUGCGGGUUCGAGUCCAGUACGGAACG [G25U A45C C62A], the yeast fitness was found to be 0.777. Turning to GUACCGUUGGCGUAAUGGUAACGCGUCUCCCUCCUAAGGAGAAGACUGCGGGUUCGAGUCCCGUAUGGAACG [U3A C66U], the yeast fitness was 0.891. Next, GUUCCGUUGGCGUAAUGGUUACACGUCUCCCUCCUAAGGAGAAGACUGCGGGUUCGAGUCUCGUACGGAACG [A20U G23A C61U]: 0.561; GUUCCGUUGGCGUAACGGUAACGCCCCUCCCUCUUAAGGAGAAGACUGCGGGUUCGAGUCCCGGACGGAACG [U16C G25C U26C C34U U64G]: 0.528; GUUCCGUUGGCGUAGUGGUAACGCGUCUCCCUCCAAAGGAGAAGACUGCGGGUUCGAGUCCACUACGGAACG [A15G U35A C62A G63C]: no more than 0.5. The figure for GUUCCGUUGGCGUAAUGGUAAGGCGUCUCCCUCCUAAGGAGAAGACGGCGGGUUCGAGUCCCGUACGGAACG [C22G U47G] is 0.597. Next, GUCCCGUUGGCGUAAUGGUAACGCGUCUCCCUCCUAAGGAGCAGACUGCGGGUUCGAGUCCCGUUCGGAACG [U3C A42C A65U]: 0.651; GUUCGGUUGGCGUAAUGGUAACGCGUCUCCCUCCUAAGGAGAAGACUGGAGGUUCGCGUCCCGUACGGAACG [C5G C49G G50A A57C]: no more than 0.5. In the case of GUUGCGUUGGCGUAAUGGUAACGCGUCUCCCUCCUAUGGAGAAGACUGCGACUUCGAGCCCCGUACGGAACG [C4G A37U G51A G52C U59C], the yeast fitness was no more than 0.5. The figure for GUUCCGUUGGCGUAAUGGUAACGCGUCGCCCUCCUAAGGAGAAGACUGCGGGUUCGAGUCUCGUACGGAACG [U28G C61U] is 0.808; for GUUCCGUUGGCGUAAUGGUAACGCGUCUCCCUCCUAAGGAGAAGACUGCGGGUGCGAGUCGCGUACGGAACG [U54G C61G] it is no more than 0.5; for GUUCCAUUGGCGUAAUGGUAACGCGUUUCCCUCCUAAGGAGUAGACUGCGGGUUCGAGUCCUGUACGGAACG [G6A C27U A42U C62U] it is no more than 0.5.

Take GUUCCGUUGGCGUAAUACUAUCGCGUCUCCCUCCUAAGGAGAAGACUGCGGGUUUGAGACCAGUACGGAACG [G17A G18C A21U C55U U59A C62A]: the yeast fitness is no more than 0.5.
